From ChEMBL document CHEMBL3272188, “Inhibitors of Bacillus subtilis DNA polymerase III. 6-(arylalkylamino)uracils and 6-anilinouracils” (J Med Chem, 1977)

What was measured:
[1] = Inhibition of wild-type Bacillus subtilis DNA polymerase 3-mediated dGTP truncated DNA synthesis assessed as inhibition of incorporation of [3H]TMP
Summary of the method: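 Pol III truncated DNA synthesis run with dGTP omitted from the reaction. The reported Ki is the inhibitor concentration giving 50% inhibition of enzyme activity.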

Bacillus subtilis = assay: Inhibition of wild-type Bacillus subtilis DNA polymerase 3-mediated dGTP truncated DNA synthesis assessed as inhibition of incorporation of [3H]TMP at 1 mM
Summary of the method: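 Single-concentration test at 1 mM inhibitor in pol III truncated DNA synthesis with dGTP omitted.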

[2] = Inhibition of Bacillus subtilis DNA polymerase 3/azp-12 mutant-mediated dGTP truncated DNA synthesis assessed as inhibition of incorporation of [3H]TMP

Row | Ki [1] | inhibition (Bacillus subtilis) | Ki [2] | SMILES
1 | 0.4 µM |  |  | Oc1cc(Nc2ccc3c(c2)CCC3)nc(O)n1
2 | 17 µM |  | 156 µM | Nc1ccc(CNc2cc(=O)[nH]c(=O)[nH]2)cc1
3 | 31.7 µM |  | 30 µM | Oc1cc(NCCc2ccccc2)nc(O)n1
4 |  | < 10% |  | CC(Nc1cc(=O)[nH]c(=O)[nH]1)c1ccccc1 (configuration not stated)
5 |  | < 10% |  | O=c1cc(NCC2CCCCC2)[nH]c(=O)[nH]1

More lines, now with the values behind:

Row | SMILES | Ki [1] | inhibition (Bacillus subtilis) | Ki [2]
6 | Cc1cccc(Nc2cc(O)nc(O)n2)c1 | 27.5 µM |  | 
7 | Cc1ccc(Nc2cc(O)nc(O)n2)cc1C | 1 µM |  | 
8 | CC(=O)Nc1ccc(CNc2cc(=O)[nH]c(=O)[nH]2)cc1 | 2300 µM |  | 
9 | O=c1cc(NCc2ccc([N+](=O)[O-])cc2)[nH]c(=O)[nH]1 | 5.2 µM |  | 
10 | Oc1cc(NCCCCc2ccccc2)nc(O)n1 |  | < 10% | 
11 | Oc1cc(NCc2ccccc2)nc(O)n1 | 2.3 µM |  | 2.5 µM
12 | Cc1ccc(Nc2cc(O)nc(O)n2)cc1 | 20.4 µM |  | 
13 | Oc1cc(NCCCc2ccccc2)nc(O)n1 | 2000 µM |  | 
14 | Oc1cc(Nc2ccccc2)nc(O)n1 |  | < 10% | 
